Results from different studies.
Protocols differ between the studies behind these lines.
Read-out: cell growth or viability

SMILES	cell line	method	concentration	time	endpoint	value
CC1(C)CC[C@]2(C)CC[C@]3(C)C(=CC[C@@H]4[C@@]5(C)CC[C@H](O)C(C)(C)[C@@H]5CC[C@]43C)[C@@H]2C1	WI-38	WST-1		48 h	IC50	103 µM
CCOC(=O)C(C(C)=O)=C1Sc2nc3ccc(S(=O)(=O)N4CCCC4)cc3nc2S1	WI-38	MTT	25 µM	24 h	viability	60.1%
CC1(C)CC[C@]2(C)CC[C@]3(C)[C@H]4CC=C5[C@@H](CC[C@H](O)C5(C)C)[C@]4(C)CC[C@@]3(C)[C@@H]2C1	WI-38	WST-1			IC50	62.9 µM
C[Si](C)(C)c1cc(C(=O)[C@H](Cc2ccccc2)NC(=O)[C@H](Cc2ccccc2)NC(=O)N2CCOCC2)no1 (mixture of isomers)	MRC-5 SV2				CC50	> 64 µM
Nc1ncnc2c1ncn2[C@@H]1O[C@H](CO)[C@@H](O)[C@H]1O	WI-38	WST-1		48 h	IC50	131 µM
O=C(N[C@@H](Cc1ccccc1)C(=O)c1nccs1)[C@H](Cc1ccccc1)NC(=O)N1CCOCC1	MRC-5 SV2				CC50	> 64 µM
COC(=O)c1c(C)ncn1CC(c1c[nH]c2ccc(C)cc12)c1c[nH]c2ccc(C)cc12	HaCaT	MTS		24 h	CC50	> 20 µM
O=C(N[C@@H](Cc1ccccc1)C(=O)c1nc2ccccc2s1)[C@H](Cc1ccccc1)NC(=O)N1CCOCC1	MRC-5 SV2				CC50	> 64 µM
O=c1c(O)c(-c2ccc(O)cc2)oc2cc(O)cc(O)c12	WI-38	WST-1		48 h	IC50	95.4 µM
O=C(N[C@@H](CCc1ccccc1)C(=O)c1cc(-c2ccccc2)on1)[C@H](Cc1ccccc1)NC(=O)N1CCOCC1 (single isomer, unassigned)	MRC-5 SV2				CC50	> 64 µM
O=c1oc2c(O)c(O)cc3c(=O)oc4c(O)c(O)cc1c4c23	CEM-GFP	MTT		48 h	CC50	> 250 µg/mL
COC(=O)[C@]1(O)C[C@@H](O)[C@@H](O)[C@H](OC(=O)/C=C/c2ccc(O)c(O)c2)C1	WI-38	WST-1			IC50	110 µM
O=C1CCCCC1=C1Sc2nc3ccc(S(=O)(=O)N4CCCC4)cc3nc2S1	WI-38	MTT	3.125 µM	24 h	viability	100%
O=C(N[C@@H](Cc1ccccc1)C(=O)c1c[nH]nn1)[C@H](Cc1ccccc1)NC(=O)N1CCOCC1	MRC-5 SV2				CC50	> 64 µM
Cc1cn(CC(c2cn(C)c3ccccc23)c2cn(C)c3ccccc23)nn1	HaCaT	MTS		24 h	CC50	> 20 µM
CC(=O)OC1c2c(ccc3ccc(=O)oc23)OC(C)(C)C1OC(=O)C(C)(O)C(C)O (stereo not drawn)	WI-38	WST-1			IC50	89.6 µM
C[C@@H]1[C@H](O)[C@@H](C)/C=C/C=C/C=C/C=C/C=C/C=C/C=C/[C@H](O[C@@H]2O[C@H](C)[C@@H](O)[C@H](N)[C@@H]2O)C[C@@H]2O[C@](O)(C[C@@H](O)C[C@@H](O)[C@H](O)CC[C@@H](O)C[C@@H](O)CC(=O)O[C@H]1C)C[C@H](O)[C@H]2C(=O)O	HaCaT	MTS		24 h	CC50	7.95 µM
COc1cccc2c1C(=O)c1c(O)c3c(c(O)c1C2=O)C[C@@](O)(C(=O)CO)C[C@@H]3O[C@H]1C[C@H](N)[C@H](O)[C@H](C)O1	WI-38	MTT	100 µM	24 h	viability	7.8%
COC(=O)c1c(C)ncn1CC(c1cn(C)c2ccccc12)c1cn(C)c2ccccc12	HaCaT	MTS		24 h	CC50	> 20 µM
O=C(N[C@@H](Cc1ccccc1)C(=O)c1cc(-c2ccccc2)on1)[C@H](Cc1ccccc1)NC(=O)N1CCOCC1 (single isomer, unassigned)	MRC-5 SV2				CC50	> 64 µM
N#CC(C(=O)Nc1cccc(C(F)(F)F)c1)=C1Sc2nc3ccc(S(=O)(=O)N4CCCC4)cc3nc2S1	WI-38	MTT	50 µM	24 h	viability	55.4%
